Data from ChEMBL document CHEMBL4402597, “Truncated (N)-Methanocarba Nucleosides as Partial Agonists at Mouse and Human A3 Adenosine Receptors: Affinity Enhancement by N6-(2-Phenylethyl) Substitution” (J Med Chem, 2020).
pIC50, pKi: −log10 of the molar value. Calls of active or inactive are those of the source. No cut-off for these calls is given here.

How the values were obtained:
[1] = target: Sigma intracellular receptor 2 (Homo sapiens, UniProt Q5BJF2); assay: Displacement of [3H]-DTG from sigma 2 receptor (unknown origin) measured after 90 mins by microbeta counting analysis
[2] = Half life in Wistar rat at 10 mg/kg, po; type: ADME, organism-based; details: in vivo
[3] = target: Cytochrome P450 2C19 (Homo sapiens, UniProt P33261); assay: Inhibition of CYP2C19 (unknown origin)
[4] = tested on: Mus musculus; assay: In vivo antagonist activity at A3AR in C57BL/6J mouse assessed as inhibition of MRS5698-induced hypothermia at 3 to 10 mg/kg, ip pretreated for 15 mins followed by MRS5698 addition and measured up to 2 hrs by telemetric method; type: functional, organism-based
[5] = tested on: Mus musculus; assay: Induction of hypothermia in A3AR knock out C57BL/6J mouse at 10 mg/kg, ip measured up to 2 hrs by telemetric method; type: functional, organism-based
Summary of the method: (§1)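 Male C57BL/6J wild-type mice, plus A3AR-knockout (ADORA3−/−) mice at 10 mg/kg, given test agent or vehicle i.p. Core body temperature (Tb) was followed over time. N=4 to 12 per group. Groups were compared by two-tailed t-test, paired or unpaired as appropriate.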

[6] = target: Adenosine receptor A2a (Homo sapiens, UniProt P29274); assay: Displacement of [3H]CGS21680 from recombinant human A2AAR expressed in HEK293 cell membranes at 10 uM measured after 60 mins by liquid scintillation counting method relative to control
[7] = target: Cytochrome P450 2C9 (Homo sapiens, UniProt P11712); assay: Inhibition of CYP2C9 (unknown origin) using tolbutamide as substrate
[8] = tested on: Mus musculus; assay: In vivo agonist activity at A3AR in C57BL/6J mouse assessed as reduction in core body temperature at 10 mg/kg, ip measured up to 2 hrs by telemetric method; type: functional, organism-based; summary of the method: as §1
[9] = target: Cytochrome P450 2D6 (Homo sapiens, UniProt P10635); assay: Inhibition of CYP2D6 (unknown origin) using dextromethorphan as substrate
[10] = target: T1, Adenosine receptor A1 (Homo sapiens) (UniProt P30542); assay: Displacement of [3H]R-PIA from recombinant human A1AR expressed in HEK293 cell membranes at 10 uM measured after 60 mins by liquid scintillation counting method relative to control
T1 sequence (whole entry): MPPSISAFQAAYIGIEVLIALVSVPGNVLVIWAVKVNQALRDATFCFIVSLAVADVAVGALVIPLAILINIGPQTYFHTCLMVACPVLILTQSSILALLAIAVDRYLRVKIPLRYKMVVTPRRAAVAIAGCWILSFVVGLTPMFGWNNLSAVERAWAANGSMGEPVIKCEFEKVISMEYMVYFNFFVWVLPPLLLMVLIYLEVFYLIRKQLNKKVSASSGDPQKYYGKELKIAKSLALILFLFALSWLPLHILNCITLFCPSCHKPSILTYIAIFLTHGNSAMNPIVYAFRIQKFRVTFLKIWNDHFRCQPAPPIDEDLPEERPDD

[11] = tested on: Mus musculus; assay: In vivo agonist activity at A3AR in C57BL/6J mouse assessed as reduction in core body temperature at 3 mg/kg, ip measured up to 2 hrs by telemetric method; type: functional, organism-based; summary of the method: as §1
[12] = target: T2, Adenosine receptor A1 (Mus musculus, UniProt Q60612); assay: Displacement of [3H]R-PIA from recombinant mouse A1AR expressed in HEK293 cell membranes measured after 60 mins by liquid scintillation counting method
T2 sequence (Q60612 whole entry): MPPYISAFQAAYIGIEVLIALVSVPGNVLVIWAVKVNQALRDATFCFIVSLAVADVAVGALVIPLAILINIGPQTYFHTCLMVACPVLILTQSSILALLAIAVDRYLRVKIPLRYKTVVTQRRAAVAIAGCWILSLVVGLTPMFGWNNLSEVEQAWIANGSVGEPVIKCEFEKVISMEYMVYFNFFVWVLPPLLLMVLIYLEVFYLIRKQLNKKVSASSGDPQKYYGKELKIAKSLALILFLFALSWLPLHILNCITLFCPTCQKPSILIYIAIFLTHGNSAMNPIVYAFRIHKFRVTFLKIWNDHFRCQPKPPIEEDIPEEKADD

[13] = target: Translocator protein (Homo sapiens, UniProt P30536); assay: Inhibition of TSPO (unknown origin)
[14] = target: T3, Cytochrome P450 1A2 (Homo sapiens, UniProt P05177); assay: Inhibition of CYP1A2 (unknown origin)
T3 sequence (P05177 whole entry): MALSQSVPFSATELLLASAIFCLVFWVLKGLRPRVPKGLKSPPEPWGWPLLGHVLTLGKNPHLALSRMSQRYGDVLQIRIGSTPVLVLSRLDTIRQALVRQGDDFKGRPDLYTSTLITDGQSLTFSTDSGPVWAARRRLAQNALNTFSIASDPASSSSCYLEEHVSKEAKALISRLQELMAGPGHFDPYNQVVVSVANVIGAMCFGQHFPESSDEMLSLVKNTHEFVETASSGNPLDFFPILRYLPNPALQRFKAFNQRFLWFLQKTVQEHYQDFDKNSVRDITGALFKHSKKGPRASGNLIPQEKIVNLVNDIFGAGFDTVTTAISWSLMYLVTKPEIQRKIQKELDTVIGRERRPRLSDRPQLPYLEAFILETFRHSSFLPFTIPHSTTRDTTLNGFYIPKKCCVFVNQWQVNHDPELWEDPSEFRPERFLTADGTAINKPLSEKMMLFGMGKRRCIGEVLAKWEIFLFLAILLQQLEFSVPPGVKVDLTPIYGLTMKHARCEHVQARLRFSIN

[15] = target: T4, Adenosine receptor A3 (Homo sapiens) (UniProt P0DMS8); assay: Partial agonist activity at recombinant human A3AR expressed in HEK293 cells assessed as inhibition of forskolin-stimulated cAMP accumulation at 10 uM measured after 30 mins in presence of A2BAR blocker PSB-603 by Glo-sensor assay relative to Cl-IB-MECA; type: functional, cell-based
T4 sequence (whole entry): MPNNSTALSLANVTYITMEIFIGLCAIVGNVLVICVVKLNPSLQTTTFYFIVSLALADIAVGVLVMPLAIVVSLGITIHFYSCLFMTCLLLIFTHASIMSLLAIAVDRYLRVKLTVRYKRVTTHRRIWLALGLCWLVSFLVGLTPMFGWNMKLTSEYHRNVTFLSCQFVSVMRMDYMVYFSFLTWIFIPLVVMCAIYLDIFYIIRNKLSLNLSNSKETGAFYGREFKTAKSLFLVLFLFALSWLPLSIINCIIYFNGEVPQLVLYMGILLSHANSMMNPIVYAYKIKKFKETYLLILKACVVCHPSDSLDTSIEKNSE

[16] = in vivo; details: Wistar, rat, po, 10 mg/kg
[17] = target: Cytochrome P450 3A4 (Homo sapiens, UniProt P08684); assay: Inhibition of CYP3A4 (unknown origin) using midazolam as substrate
[18] = target: Sigma non-opioid intracellular receptor 1 (Homo sapiens, UniProt Q99720); assay: Displacement of [3H]-Pentazocine from sigma 1 receptor (unknown origin) measured after 90 mins by microbeta counting analysis
[19] = Half life in Wistar rat at 3 mg/kg, po; type: ADME, organism-based; details: in vivo
[20] = in vivo; details: Wistar, rat, po, 3 mg/kg
[21] = target: T4, Adenosine receptor A3 (Homo sapiens); assay: Partial agonist activity at recombinant human A3AR expressed in HEK293 cells assessed as inhibition of forskolin-stimulated cAMP accumulation by measuring residual cAMP level measured after 30 mins in presence of A2BAR blocker PSB-603 by Glo-sensor assay relative to control; type: functional, cell-based
[22] = target: T5, Adenosine receptor A3 (Mus musculus) (UniProt Q61618); assay: Partial agonist activity at recombinant mouse A3AR expressed in HEK293 cell membranes assessed as stimulation of [35S]GTPgammaS binding measured after 2 hrs in presence of A2BAR blocker PSB-603 by liquid scintillation counting analysis relative to adenosine-5'-Nethyluronamide; type: functional
T5 sequence (whole entry): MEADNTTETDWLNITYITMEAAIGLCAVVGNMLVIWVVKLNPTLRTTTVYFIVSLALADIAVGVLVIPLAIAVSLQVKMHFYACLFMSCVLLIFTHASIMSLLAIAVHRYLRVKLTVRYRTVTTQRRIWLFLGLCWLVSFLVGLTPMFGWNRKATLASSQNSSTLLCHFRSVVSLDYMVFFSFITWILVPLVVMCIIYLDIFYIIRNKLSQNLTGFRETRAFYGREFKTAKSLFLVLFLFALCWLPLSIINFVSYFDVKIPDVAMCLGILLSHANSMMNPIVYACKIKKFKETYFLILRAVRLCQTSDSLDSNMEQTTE

Chain of Cytochrome P450 2D6 (P10635 whole entry): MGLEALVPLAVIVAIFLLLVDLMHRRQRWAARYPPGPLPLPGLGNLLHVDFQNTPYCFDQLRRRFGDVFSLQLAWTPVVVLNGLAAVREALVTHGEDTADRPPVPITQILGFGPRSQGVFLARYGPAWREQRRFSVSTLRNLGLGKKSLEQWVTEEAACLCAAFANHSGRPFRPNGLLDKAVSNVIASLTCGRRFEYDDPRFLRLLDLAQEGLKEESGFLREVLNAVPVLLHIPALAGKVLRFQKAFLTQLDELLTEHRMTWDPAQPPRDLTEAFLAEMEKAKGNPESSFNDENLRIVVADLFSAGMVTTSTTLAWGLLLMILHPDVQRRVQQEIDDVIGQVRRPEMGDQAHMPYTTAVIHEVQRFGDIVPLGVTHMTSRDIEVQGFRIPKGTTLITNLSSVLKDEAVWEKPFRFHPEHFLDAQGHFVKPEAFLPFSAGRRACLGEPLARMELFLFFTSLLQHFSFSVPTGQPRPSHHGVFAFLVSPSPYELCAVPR
Chain of Cytochrome P450 3A4 (P08684 whole entry): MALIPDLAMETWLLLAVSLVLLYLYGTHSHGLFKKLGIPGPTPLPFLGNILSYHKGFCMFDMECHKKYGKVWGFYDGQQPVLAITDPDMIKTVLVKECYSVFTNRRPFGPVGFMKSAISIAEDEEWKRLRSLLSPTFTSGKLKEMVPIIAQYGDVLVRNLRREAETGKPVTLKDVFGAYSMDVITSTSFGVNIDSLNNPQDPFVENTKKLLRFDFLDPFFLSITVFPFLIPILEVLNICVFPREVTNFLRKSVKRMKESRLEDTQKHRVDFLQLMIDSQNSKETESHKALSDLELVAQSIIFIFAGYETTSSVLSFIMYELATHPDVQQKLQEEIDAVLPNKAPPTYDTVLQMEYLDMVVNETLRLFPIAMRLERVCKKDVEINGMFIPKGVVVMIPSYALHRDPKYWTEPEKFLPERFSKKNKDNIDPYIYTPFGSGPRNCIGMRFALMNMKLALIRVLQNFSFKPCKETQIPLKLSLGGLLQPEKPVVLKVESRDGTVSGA
Chain of Translocator protein (P30536 whole entry): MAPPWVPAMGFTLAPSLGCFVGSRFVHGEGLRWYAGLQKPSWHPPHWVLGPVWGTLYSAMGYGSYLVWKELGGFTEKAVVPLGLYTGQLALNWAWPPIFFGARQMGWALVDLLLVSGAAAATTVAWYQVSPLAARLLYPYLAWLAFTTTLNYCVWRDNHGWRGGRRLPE
Chain of Cytochrome P450 2C19 (P33261 whole entry): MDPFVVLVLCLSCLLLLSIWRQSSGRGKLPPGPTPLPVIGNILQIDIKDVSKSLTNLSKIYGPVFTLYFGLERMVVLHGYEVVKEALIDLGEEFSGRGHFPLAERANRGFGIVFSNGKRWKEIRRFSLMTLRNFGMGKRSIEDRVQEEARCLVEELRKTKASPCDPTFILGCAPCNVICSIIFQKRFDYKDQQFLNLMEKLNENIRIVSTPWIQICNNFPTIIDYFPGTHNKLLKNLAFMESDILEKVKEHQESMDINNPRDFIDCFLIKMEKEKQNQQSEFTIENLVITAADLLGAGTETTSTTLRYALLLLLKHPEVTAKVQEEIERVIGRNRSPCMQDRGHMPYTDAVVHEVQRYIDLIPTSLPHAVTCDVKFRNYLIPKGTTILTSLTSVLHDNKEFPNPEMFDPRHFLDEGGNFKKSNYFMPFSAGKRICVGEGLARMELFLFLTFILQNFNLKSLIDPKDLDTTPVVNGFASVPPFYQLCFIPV
Chain of Sigma non-opioid intracellular receptor 1 (Q99720 whole entry): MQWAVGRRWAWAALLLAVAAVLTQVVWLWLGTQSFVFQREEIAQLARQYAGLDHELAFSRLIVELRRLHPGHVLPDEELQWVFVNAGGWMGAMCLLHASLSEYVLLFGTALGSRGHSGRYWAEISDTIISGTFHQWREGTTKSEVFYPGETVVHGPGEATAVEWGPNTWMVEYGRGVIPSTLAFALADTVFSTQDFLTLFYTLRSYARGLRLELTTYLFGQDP
Chain of Cytochrome P450 2C9 (P11712 whole entry): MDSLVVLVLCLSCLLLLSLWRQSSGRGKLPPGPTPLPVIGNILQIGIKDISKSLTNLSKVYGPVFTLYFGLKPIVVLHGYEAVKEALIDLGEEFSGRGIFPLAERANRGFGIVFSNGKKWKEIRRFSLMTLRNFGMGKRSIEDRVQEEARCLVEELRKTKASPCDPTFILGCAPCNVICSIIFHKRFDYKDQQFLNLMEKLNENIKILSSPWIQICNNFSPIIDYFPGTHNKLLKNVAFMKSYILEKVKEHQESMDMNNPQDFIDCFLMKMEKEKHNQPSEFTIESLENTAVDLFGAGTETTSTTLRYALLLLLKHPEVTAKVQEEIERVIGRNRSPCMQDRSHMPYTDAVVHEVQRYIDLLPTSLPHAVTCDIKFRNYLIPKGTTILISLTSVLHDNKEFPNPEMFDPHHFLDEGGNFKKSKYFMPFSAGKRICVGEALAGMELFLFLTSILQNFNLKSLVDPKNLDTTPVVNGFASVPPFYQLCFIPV
Chain of Adenosine receptor A2a (P29274 whole entry): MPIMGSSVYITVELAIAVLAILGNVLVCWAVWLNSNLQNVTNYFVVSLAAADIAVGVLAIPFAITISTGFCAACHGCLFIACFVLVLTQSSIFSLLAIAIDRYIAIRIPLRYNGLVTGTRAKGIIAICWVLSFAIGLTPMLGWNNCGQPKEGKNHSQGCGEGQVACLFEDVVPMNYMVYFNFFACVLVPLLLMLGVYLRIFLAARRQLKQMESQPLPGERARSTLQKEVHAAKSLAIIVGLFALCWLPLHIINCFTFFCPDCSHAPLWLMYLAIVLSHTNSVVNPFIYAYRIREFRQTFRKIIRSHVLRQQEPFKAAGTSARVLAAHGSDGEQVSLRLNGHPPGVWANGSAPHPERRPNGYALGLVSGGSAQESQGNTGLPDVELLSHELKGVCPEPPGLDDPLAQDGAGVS
Chain of Sigma intracellular receptor 2 (Q5BJF2 whole entry): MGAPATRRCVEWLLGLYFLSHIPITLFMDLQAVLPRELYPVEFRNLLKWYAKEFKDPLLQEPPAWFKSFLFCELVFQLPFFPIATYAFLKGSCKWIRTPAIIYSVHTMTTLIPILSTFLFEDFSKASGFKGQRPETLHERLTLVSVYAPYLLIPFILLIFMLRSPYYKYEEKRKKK

With `COc1cc(CCNc2nc(C#Cc3ccccc3)nc3c2ncn3[C@H]2[C@H](O)[C@H](O)[C@@H]3C[C@@H]32)ccc1O` as the compound, how does the pKi [1] read?
Its pKi is 5.70.

What about the half-life [2] of the same compound?
Its half-life is 29.4 min.

And the pIC50 [3]?
Its pIC50 is under 4.52.

What about the inhibition [4] of the same compound?
The inhibition was “inactive”.

And the Activity [5]?
The Activity was “inactive”.

What about the inhibition [6] of the same compound?
The inhibition was 39%.

What about the pIC50 [7] of the same compound?
Its pIC50 is 4.84.

And the Activity [8]?
The Activity was “Active”.

And the pIC50 [9]?
Its pIC50 is under 4.52.

What about the inhibition [10] of the same compound?
The inhibition was 33%.

And the Activity [11]?
Its Activity is “Active”.

What about the pKi [12] of the same compound?
The pKi was 6.23.

What about the pKi [13] of the same compound?
The pKi was 5.65.

And the pIC50 [14]?
Its pIC50 is 5.54.

What about the Emax [15] of the same compound?
Its Emax is 31%.

What about the bioavailability [16] of the same compound?
The bioavailability was 3.5%.

And the pIC50 [17]?
Its pIC50 is 5.65.

And the pKi [18]?
Its pKi is 5.45.

What about the half-life [19] of the same compound?
The half-life was 27.4 min.

What about the bioavailability [20] of the same compound?
Its bioavailability is 1.5%.

What about the Emax [21] of the same compound?
The Emax was 75.5%.

And the Emax [22]?
The Emax was 16%.
